Results on ten compounds are retold here after ChEMBL document CHEMBL1157249, “Alpha-glucosidase inhibitory anthranols, kenganthranols A-C, from the stem bark of Harungana madagascariensis” (J Nat Prod, 2006).

Each structure is given as a SMILES string. Active and inactive are the calls of the source. The rule behind the calls is not given here.

Assay [1] deals with Saccharomyces. Put plainly: Inhibition of Saccharomyces sp. alpha glucosidase at 800 uM by spectrophotometry.
A short description of assay [2]: (§1) Inhibition of Saccharomyces sp. alpha glucosidase by spectrophotometry. The procedure, abridged:
(§2)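 Yeast (Saccharomyces sp.) α-glucosidase, 250 units/mL, in 50 mM sodium phosphate buffer with 100 mM NaCl, pH 6.9, 37 °C; substrate […] p-nitrophenyl α-D-glucopyranoside. Hydrolysis followed continuously as absorbance increase at 400 nm. 1-Deoxynojirimycin (0.425 mM) and acarbose (0.78 mM) served as positive controls. Modified literature method.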

Assay [3] concerns Saccharomyces. The assay is described as §1. The procedure, abridged: as §2

`COc1cc2c(c(O)c1/C=C/C(C)C)C(=O)c1c(O)cc(C)cc1C2=O`: the outcome in the assay with Saccharomyces [1] was inactive.
As for `COc1cc2c(c(O)c1CC(=O)C(C)C)C(=O)c1c(O)cc(C)cc1C2=O`, in the assay on Saccharomyces [1], the result was inactive.
The same measure, in the same setting: the result for `O=c1c2cc(O)ccc2oc2cccc(O)c12` reads “inactive”.
By IC50 is commonly meant the concentration that inhibits the measured activity by half. The low end stands for higher potency, the high end for lower potency. In assay [2], `C[C@H]1O[C@H](O[C@H]2[C@H](O)[C@@H](O)[C@@H](O[C@H]3[C@H](O)[C@@H](O)C(O)O[C@@H]3CO)O[C@@H]2CO)[C@H](O)[C@@H](O)[C@@H]1N[C@H]1C=C(CO)C(O)[C@H](O)[C@H]1O` (single isomer, unassigned) [ACARBOSE] came in with an IC50 of 780 µM.
Still for that read-out and setting: next, `OC[C@H]1NC[C@H](O)[C@@H](O)[C@@H]1O` [DUVOGLUSTAT]: 426 µM.
Regarding `CC(C)=CCc1c(C)cc(O)c2c(O)c3c(cc12)C(CC=C(C)C)(CC=C(C)C)C(O)=CC3=O` [HARUNGANIN], half-maximal inhibition in assay [2] (IC50) was put at 6 µM. The Activity result in the assay on Saccharomyces [3] was “Dose-dependent effect”.
The matching figures for `CC(C)=CCc1c(C)c(CC=C(C)C)c2c(c1O)C(=O)c1c(O)cc(O)c(CC=C(C)C)c1C2` [HARUNGANOL B]: 12 µM and “Dose-dependent effect”.
The matching figures for `CC(C)=CCc1c(O)c(CC=C(C)C)c2c(c1O)C(=O)c1c(O)cc(C)c(CC=C(C)C)c1C2O` (stereo not given) [KENGANTHRANOL B]: 6.3 µM and “Dose-dependent effect”.
`COC1c2c(CC=C(C)C)c(C)cc(O)c2C(=O)c2c(O)cc3c(c21)CC(C(C)(C)O)O3` (stereo not given) [KENGANTHRANOL C]: the IC50 in assay [2] came to 21.9 µM. In the assay with Saccharomyces [3], the Activity result was “Dose-dependent effect”.
The like results for `COc1cc(O)c2c(c1)C(=O)c1cc(C)cc(O)c1C2=O` [PHYSCION] were, in that order, 192 µM and “Dose-dependent effect”.
